Test results as given in paper PMC11250141 (RSC Advances, 2024).

Tests used:
[1] = DPPH˙ scavenging activity; details: 30 min, 515 nm; tested 10–100 µg mL^−1
Method in brief: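 Test compound (10–100 µg mL⁻¹) or 80% methanol control was mixed 1:2 (v/v) with DPPH solution, shaken, and kept 30 min at room temperature in the dark. Absorbance was read at 515 nm. Scavenging % = 100 × (1 − A sample/A DPPH blank). Ferulic and syringic acids served as references. Run in triplicate.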

Cell viability [2] = assay type: cell-based; details: human, HUVEC cells
Method in brief: (§1)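 Caco-2 and Vero cells were grown in DMEM with 10% FBS, and HUVEC in DMEM-F12 with 10% FBS, at 37 °C and 5% CO₂. Cells were seeded at 5.000 per well 24 h before treatment. Test compound was diluted from a 100 mM DMSO stock into 1% FBS medium at 1, 10, 30, 50, 100 and 150 µM. Controls were 10% DMSO and medium alone. At 24, 48 and 72 h, cells got resazurin (0.5 mg mL⁻¹ solution) for 4 h, read at ex 560/em 590 nm. IC50 was from curve fitting.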

Cell viability [3] = assay type: cell-based; details: African green monkey, Vero cells
Method in brief: as §1

Cell viability [4] = assay type: cell-based; details: human, Caco-2 cells
Method in brief: as §1

[5] = SO + additive at 200 ppm; for T 5 (5% mass loss) / T 10 (10% mass loss) / T 50 (50% mass loss) / T onset (decomposition temperature: onset temperature): TGA in air
Method in brief: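 Thermogravimetry of sunflower oil with 200 ppm test compound: about 10 mg oil in a Pt crucible was heated from ambient to 700 °C at 5 °C min⁻¹ in air (60 mL min⁻¹), with N₂ purge on the balance. Onset temperature and temperatures at 5, 10 and 50% mass loss came from TG/DTG curves and were compared with unsupplemented oil.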

Lipoperoxidation = details: 220 °C; for Reduction in secondary oxidation (TBARS) in comparison with SOcontrol / TBARS value: SO + additive 200 ppm; for TBARS value: 30 min
Method in brief: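 Sunflower oil with 200 ppm test compound was heated on a hot plate at 25, 100, 180 and 220 °C for 30 min (ramp 2 °C min⁻¹). Oil (0.5 mL) was vortexed with TBA/TCA/HCl and centrifuged 3500 rpm for 5 min. Supernatant was heated 90 °C for 15 min and read at 535 nm against an MDA curve, as nmol MDA per mL oil. Unsupplemented oil was the control. Run in triplicate.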

[6] = Cytotoxic effect, summary over the three cell lines; assay type: cell-based; details: human (Caco-2, HUVEC); African green monkey (Vero), Caco-2, HUVEC and Vero cells
Method in brief: as §1

[7] = Schaal Oven Test, TBARS, sunflower oil; details: 60 °C, over 12 days
Method in brief: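 Schaal oven test (AOCS Cg5-97): supplemented olive or sunflower oil was held at 60 ± 5 °C in the dark for 12 days, sampled every 3 days. TBARS: oil was mixed with TBA/TCA/HCl and centrifuged. Supernatant was heated 90 °C for 15 min and read at 535 nm against an MDA curve (nmol MDA per mL oil). n = 3, compared with unsupplemented oil.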

Antioxidant capacity (DPPH), IC50 [1] [µg/mL] | SMILES | IC50 at 24 h (Cell viability [2]) [µM] | IC50 at 48 h (Cell viability [2]) [µM] | IC50 at 72 h (Cell viability [2]) [µM] | IC50 at 24 h (Cell viability [3]) [µM] | IC50 at 48 h (Cell viability [3]) [µM] | IC50 at 72 h (Cell viability [3]) [µM] | IC50 at 24 h (Cell viability [4]) [µM] | IC50 at 48 h (Cell viability [4]) [µM] | IC50 at 72 h (Cell viability [4]) [µM] | T 5 (5% mass loss) [5] [°C] | T 10 (10% mass loss) [5] [°C] | T 50 (50% mass loss) [5] [°C] | T onset (decomposition temperature: onset temperature) [5] [°C] | Reduction in secondary oxidation (TBARS) in comparison with SOcontrol (Lipoperoxidation) [times] | IC50 [6] [µM] | other results
56.50 ± 2.38 | CCOc1ccc(/C=C/C(=O)O)cc1OC [Compound 3a, (E)-3-(4-Ethoxy-3-methoxyphenyl)acrylic acid] | > 100 | > 100 | > 100 | > 100 | > 100 | > 100 | > 100 | > 100 | > 100 |  |  |  |  |  |  | 
90.43 ± 1.63 | CCCOc1ccc(/C=C/C(=O)O)cc1OC [Compound 3b, (E)-3-(3-Methoxy-4-propoxyphenyl)acrylic acid] | > 100 | > 100 | > 100 | > 100 | > 100 | > 100 | > 100 | > 100 | > 100 | 376 | 390 | 423 | 344 | 5 |  | Difference of degradation temperature in comparison to SO at 5% mass loss [5]: 35 °C; Difference of degradation temperature in comparison to SO at 10% mass loss [5]: 25 °C; Difference of degradation temperature in comparison to SO at 50% mass loss [5]: 4 °C; TBARS value (Lipoperoxidation): 8.88 nmol/mL
>100 | CCCCCOc1ccc(/C=C/C(=O)O)cc1OC [Compound 3c, (E)-3-(3-Methoxy-4-(pentyloxy)phenyl)acrylic acid] | > 100 | > 100 | > 100 | > 100 | > 100 | > 100 | > 100 | > 100 | > 100 | 370 | 386 | 424 | 343 | 6 |  | TBARS value (Lipoperoxidation): 7.68 nmol/mL; TBARS value (level of SO oxidation) (Lipoperoxidation; SO + additive): 7.68 nmol/L
>100 | CCCCCCOc1ccc(/C=C/C(=O)O)cc1OC [Compound 3d, (E)-3-(4-(Hexyloxy)-3-methoxyphenyl)acrylic acid] | > 100 | > 100 | > 100 | > 100 | > 100 | > 100 | > 100 | > 100 | > 100 |  |  |  |  |  |  | 
>100 | CCCCCCCCOc1ccc(/C=C/C(=O)O)cc1OC [Compound 3e, (E)-3-(3-Methoxy-4-(octyloxy)phenyl)acrylic acid] | 90 ± 1.03 | 53.1 ± 1.02 | 54.4 ± 1.05 | > 100 | > 100 | > 100 | > 100 | > 100 | 96.2 ± 1.1 |  |  |  |  |  | < 100 | 
>100 | CCCCCCCCCCOc1ccc(/C=C/C(=O)O)cc1OC [Compound 3f, (E)-3-(4-(Decyloxy)-3-methoxyphenyl)acrylic acid] | 55.6 ± 1.05 | 26.4 ± 1.06 | 25.4 ± 1.08 | > 100 | > 100 | > 100 | > 100 | 88.7 ± 1.08 | 76.8 ± 1.08 |  |  |  |  |  | < 100 | 
4.53 ± 0.19 | COc1cc(C(=O)O)cc(OC)c1O [Compound 4, syringic acid, reference compound] |  |  |  |  |  |  |  |  |  |  |  |  |  |  |  | 
9.20 ± 0.91 | CCOc1c(OC)cc(C(=O)O)cc1OC [Compound 5a, 4-Ethoxy-3,5-dimethoxybenzoic acid] | > 100 | > 100 | > 100 | > 100 | > 100 | > 100 | > 100 | > 100 | > 100 |  |  |  |  |  |  | 
11.47 ± 0.58 | CCCOc1c(OC)cc(C(=O)O)cc1OC [Compound 5b, 3,5-Dimethoxy-4-propoxybenzoic acid] | > 100 | > 100 | > 100 | > 100 | > 100 | > 100 | > 100 | > 100 | > 100 | 364 | 382 | 420 | 305 | 5 |  | Increase of onset temperature of mass loss (Tonset) in comparison with SO [5]: 24 °C
34.98 ± 2.23 | CCCCCOc1c(OC)cc(C(=O)O)cc1OC [Compound 5c, 3,5-Dimethoxy-4-(pentyloxy)benzoic acid] | > 100 | > 100 | > 100 | > 100 | > 100 | > 100 | > 100 | > 100 | > 100 | 368 | 388 | 426 | 318 | 5 |  | Increase of onset temperature of mass loss (Tonset) in comparison with SO [5]: 37 °C; TBARS values compared with control [7]: decreased the TBARS values
>100 | CCCCCCOc1c(OC)cc(C(=O)O)cc1OC [Compound 5d, 4-(Hexyloxy)-3,5-dimethoxybenzoic acid] | > 100 | > 100 | > 100 | > 100 | > 100 | > 100 | > 100 | > 100 | > 100 |  |  |  |  |  |  | 
>100 | CCCCCCCCOc1c(OC)cc(C(=O)O)cc1OC [Compound 5e, 3,5-Dimethoxy-4-(octyloxy)benzoic acid] | > 100 | 55.9 ± 1.06 | 53.3 ± 1.05 | > 100 | > 100 | > 100 | > 100 | > 100 | > 100 |  |  |  |  |  | < 100 | 
>100 | CCCCCCCCCCOc1c(OC)cc(C(=O)O)cc1OC [Compound 5f, 4-(Decyloxy)-3,5-dimethoxybenzoic acid] | 47.2 ± 1.04 | 35.4 ± 1.04 | 29.3 ± 1.09 | > 100 | > 100 | > 100 | > 100 | 70 ± 1.06 | 62.8 ± 1.07 |  |  |  |  |  | < 100 | 
